Results published in ChEMBL document CHEMBL1137448, “Structure-activity studies on diphenylpyrazine derivatives: a novel class of prostacyclin receptor agonists” (Bioorg Med Chem, 2007).
Each block holds one molecule with its values, some of them ahead of it.

Columns and labels:
Plasma = experiment: Inhibition of ADP-induced platelet aggregation in human platelet rich plasma
[1] = AUC in Beagle dog at 3 mg/kg, po; type: ADME, organism-based, Canis lupus familiaris; parameters: dose 3 mg/kg, route oral; settings: plasma
In short: (§1)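 Compound given iv or po to non-fasted groups of three animals (acclimatized ≥1 week rats, ≥3 weeks dogs; fed standard diets, 21–25 °C). Venous blood at predose, 5, 15, 30 min, 1, 2, 4, 6, 8, 10, 24 h into heparinized tubes; plasma by centrifugation (3000 rpm, 15 min, 4 °C); drug measured by LC-MS (APCI or ESI positive, SIM/SRM). Values mean ± SD, n = 3.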

[2] = Tmax in Beagle dog at 3 mg/kg, po; type: ADME, organism-based, Canis lupus familiaris; parameters: dose 3 mg/kg, route oral; settings: in vivo
In short: (§2)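 Animals were acclimatized (rats >1 week, dogs and monkeys >3 weeks) at 21–25 °C and 45–65% humidity, and were not fasted. Dosing was iv or oral to groups of three. Venous blood was sampled predose and at 5, 15 and 30 min and 1–24 h into heparin. Plasma was spun at 3000 rpm for 15 min at 4 °C and analysed by LC-MS (APCI/ESI positive, SIM/SRM). Values are mean ± SD, n=3.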

[3] = Half life in Sprague-Dawley rat at 3 mg/kg, iv; type: ADME, organism-based; parameters: dose 3 mg/kg, route intravenous; settings: in vivo
In short: as §2

[4] = AUC in Sprague-Dawley rat at 3 mg/kg, iv; type: ADME, organism-based; parameters: dose 3 mg/kg, route intravenous; settings: plasma
In short: as §1

[5] = Tmax in cynomolgus monkey at 1 mg/kg, po; type: ADME, organism-based, Macaca fascicularis; parameters: dose 1 mg/kg, route oral; settings: in vivo
In short: (§3)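 Compound given iv or orally to non-fasted animals, groups of three; dogs and monkeys acclimatised over 3 weeks at 21–25 °C, 45–65% humidity. Venous blood drawn into heparinised tubes before dosing and at 5, 15, 30 min and 1, 2, 4, 6, 8, 10, 24 h; plasma by centrifugation (3000 rpm, 15 min, 4 °C), drug quantified by HPLC-MS in SIM or SRM mode; mean ± SD, n = 3.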

[6] = Cmax in cynomolgus monkey at 1 mg/kg, po; type: ADME, organism-based, Macaca fascicularis; parameters: dose 1 mg/kg, route oral; settings: in vivo
In short: as §3

[7] = Half life in Sprague-Dawley rat at 10 mg/kg, po; type: ADME, organism-based; parameters: dose 10 mg/kg, route oral; settings: in vivo
In short: as §2

[8] = Half life in Beagle dog at 3 mg/kg, po; type: ADME, organism-based, Canis lupus familiaris; parameters: dose 3 mg/kg, route oral; settings: in vivo
In short: as §2

[9] = Cmax in Sprague-Dawley rat at 10 mg/kg, po; type: ADME, organism-based; parameters: dose 10 mg/kg, route oral; settings: in vivo
In short: as §2

[10] = Half life in cynomolgus monkey at 1 mg/kg, po; type: ADME, organism-based, Macaca fascicularis; parameters: dose 1 mg/kg, route oral; settings: in vivo
In short: as §3

[11] = AUC in Beagle dog at 1 mg/kg, iv; type: ADME, organism-based, Canis lupus familiaris; parameters: dose 1 mg/kg, route intravenous; settings: plasma
In short: as §1

[12] = AUC in Sprague-Dawley rat at 10 mg/kg, po; type: ADME, organism-based; parameters: dose 10 mg/kg, route oral; settings: plasma
In short: as §1

[13] = Oral bioavailability in Sprague-Dawley rat at 10 mg/kg; type: ADME, organism-based; settings: in vivo
In short: as §2

[14] = AUC in cynomolgus monkey at 1 mg/kg, po; type: ADME, organism-based, Macaca fascicularis; parameters: dose 1 mg/kg, route oral; settings: plasma
In short: as §2

[15] = Oral bioavailability in Beagle dog at 3 mg/kg; type: ADME, organism-based, Canis lupus familiaris; settings: in vivo
In short: as §2

[16] = Tmax in Sprague-Dawley rat at 10 mg/kg, po; type: ADME, organism-based; parameters: dose 10 mg/kg, route oral; settings: in vivo
In short: as §2

[17] = Half life in Beagle dog at 1 mg/kg, iv; type: ADME, organism-based, Canis lupus familiaris; parameters: dose 1 mg/kg, route intravenous; settings: in vivo
In short: as §3

[18] = Cmax in Beagle dog at 3 mg/kg, po; type: ADME, organism-based, Canis lupus familiaris; parameters: dose 3 mg/kg, route oral; settings: in vivo
In short: as §2

SMILES: CC(C)N(CCCCOCC(=O)O)c1cnc(-c2ccccc2)c(-c2ccccc2)n1
- AUC [1]: 176000 ng·h/mL
- Tmax [2]: 0.8 h
- half-life [3]: 4.9 h
- AUC [4]: 5200 ng·h/mL
- Tmax [5]: 2.3 h
- Cmax [6]: 110 ng/mL
- half-life [7]: 3.6 h
- half-life [8]: 6.2 h
- Cmax [9]: 1900 ng/mL
- half-life [10]: 5.6 h
- AUC [11]: 72500 ng·h/mL
- IC50 (Plasma): 200 nM
- AUC [12]: 17700 ng·h/mL
- bioavailability [13]: 102%
- AUC [14]: 650 ng·h/mL
- bioavailability [15]: 80%
- Tmax [16]: 0.8 h
- half-life [17]: 5.9 h
- Cmax [18]: 14900 ng/mL

SMILES: CC#CCC(C)[C@H](O)/C=C/[C@@H]1[C@H]2c3cccc(CCCC(=O)O)c3O[C@H]2C[C@H]1O (stereo partly drawn) [BERAPROST SODIUM]
- IC50 (Plasma): 17 nM

Further molecules by falling IC50 (Plasma), results first:

- IC50 (Plasma): 6400 nM
SMILES: CC(C)N(CCCCOCC(=O)NS(C)(=O)=O)c1cnc(-c2ccccc2)c(-c2ccccc2)n1 [SELEXIPAG]

- IC50 (Plasma): 2000 nM
SMILES: CN(CCc1cccc(OCC(=O)O)c1)c1cnc(-c2ccccc2)c(-c2ccccc2)n1

- IC50 (Plasma): 5 nM
SMILES: CC#CCC(C)[C@H](O)/C=C/[C@@H]1[C@H]2C/C(=C/CCCC(=O)O)C[C@H]2C[C@H]1O (stereo partly drawn) [ILOPROST]
